Results as given in ChEMBL document CHEMBL1135118, “Aromatic farnesyl diphosphate analogues: vinyl triflate-mediated synthesis and preliminary enzymatic evaluation” (Bioorg Med Chem Lett, 2002).

Key:
Assay type in all cases: protein-complex assay
[1] = target: T1, Protein farnesyltransferase (Homo sapiens, UniProt P49354+P49356); assay: Inhibitory activity against mammalian protein-farnesyltransferase
In short: (§1)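 Inhibition read in the continuous fluorescence assay with recombinant mammalian FTase and dansyl-GCVLS peptide at 30 °C for 300 s (ex 350/em 486 nm). Tris–HCl pH 7.0 buffer held DTT, MgCl₂, ZnCl₂ and 0.4% dodecyl maltoside. E,E-FPP was fixed while analogue amounts varied; farnesylation rate was measured for each.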

[2] = target: T1, Protein farnesyltransferase; assay: Inhibitory activity against mammalian protein-Farnesyltransferase; in short: as §1
[3] = target: T1, Protein farnesyltransferase; assay: Inhibitory activity against mammalian protein-Farnesyltransferase at 10 uM
[4] = system: C/C(=C\COP(=O)(O)OP(=O)(O)O)CCc1ccc(-c2ccccc2)cc1; assay: Binding affinity for Farnesyltransferase
In short: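 Continuous fluorimetric farnesylation assay with purified recombinant mammalian FTase and dansyl-GCVLS peptide as cosubstrate. FPP analogue or E,E-FPP supplied as a varied substrate in 52 mM Tris–HCl pH 7.0 with 5.8 mM DTT, MgCl₂, ZnCl₂ and 0.4% n-dodecyl-β-D-maltoside. Reaction started with enzyme; fluorescence (ex 350/em 486 nm) recorded for 300 s at 30 °C. Initial fluorescence rates were converted to velocities for Km.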

Molecule: C/C(=C\COP(=O)(O)OP(=O)(O)O)COCc1ccc(C(=O)c2ccccc2)cc1
- IC50 [1]: 2.3 µM

Molecule: C/C(=C\COP(=O)(O)OP(=O)(O)O)CCc1ccc2ccccc2c1
- IC50 [2]: 5.4 µM

Molecule: C/C(=C\COP(=O)(O)OP(=O)(O)O)CCc1ccccc1-c1ccccc1
- IC50 [3]: > 10 µM

Molecule: Protein farnesyltransferase (Homo sapiens) (from UniProt P49354+P49356)
- Km [4]: 0.8 µM
